Measured values taken from ChEMBL document CHEMBL4364294 (J Med Chem, 2019).

Tests used:
[1] = AUC (0 to infinity) in C57Bl6 mouse at 10 mg/kg, po administered as single dose; format: ADME, organism-based; design: dose 10 mg/kg, time infinity, route oral; conditions: in vivo
Method in brief: (§1)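 C57Bl/6 mice were given single intravenous or oral doses (oral at 10 and 100 mg/kg). Plasma PK parameters were CL, AUC0-inf, t1/2, Cmax and %F.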

[2] = Cmax in dog at 15 mg/kg, po administered as single dose; format: ADME, organism-based, Canis lupus familiaris; design: dose 15 mg/kg, route oral; conditions: in vivo
Method in brief: (§2)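 Dogs were given single intravenous doses, or oral doses from 5 to 50 mg/kg. Plasma PK parameters were CL, AUC0-inf, t1/2, Cmax and %F.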

[3] = Toxicity in dog administered twice daily for 28 days with 2 week recovery; design: species or system Canis lupus familiaris; conditions: in vivo
Method in brief: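 Rats and dogs underwent 28-day repeat-dose studies with twice-daily dosing, followed by a 2-week recovery period. The NOAEL (mg/kg/dose BID) was established, and the matching systemic exposure was reported as AUC0-inf.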

[4] = Stability in human microsomes assessed as parent compound remaining after 90 mins in presence of phase 1 and 2 metabolic cofactors; format: ADME, Microsome; conditions: read-out: Stability
[5] = Half life in Sprague-Dawley rat at 25 mg/kg, po administered as single dose; format: ADME, organism-based; conditions: in vivo
Method in brief: (§3)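 Sprague-Dawley rats each received one dose of drug, either iv across 10-50 mg/kg or orally at 10, 25 and 50 mg/kg. Plasma pharmacokinetics covered CL, AUC0-inf, t1/2, Cmax and Tmax. Oral bioavailability (%F) was obtained from the oral and iv exposures.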

[6] = Half life in Sprague-Dawley rat at 25 mg/kg, iv administered as single dose; format: ADME, organism-based; conditions: in vivo; method in brief: as §3
[7] = AUC (0 to infinity) in dog at 150 mg/kg, po administered as single dose; format: ADME, organism-based, Canis lupus familiaris; design: dose 150 mg/kg, time infinity, route oral; conditions: in vivo
[8] = AUC (0 to infinity) in Sprague-Dawley rat at 25 mg/kg, iv administered as single dose; format: ADME, organism-based; design: dose 25 mg/kg, route intravenous, time infinity; conditions: in vivo
Method in brief: (§4)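 Sprague-Dawley rats were given single doses, intravenous at 10–50 mg/kg or oral at 10, 25 and 50 mg/kg. Plasma PK parameters were CL, AUC0-inf, t1/2, Cmax and %F.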

[9] = Half life in C57Bl6 mouse at 100 mg/kg, po administered as single dose; format: ADME, organism-based; conditions: in vivo; method in brief: as §1
[10] = Half life in Sprague-Dawley rat at 10 mg/kg, po administered as single dose; format: ADME, organism-based; conditions: in vivo; method in brief: as §3
[11] = AUC (0 to infinity) in Sprague-Dawley rat at 50 mg/kg, iv administered as single dose; format: ADME, organism-based; design: dose 50 mg/kg, time infinity, route intravenous; conditions: in vivo; method in brief: as §4
[12] = Half life in dog at 3 mg/kg, iv administered as single dose; format: ADME, organism-based, Canis lupus familiaris; conditions: in vivo
Method in brief: (§5)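 Dogs were dosed once, by iv injection or orally, with oral doses spanning 5 to 50 mg/kg. Plasma pharmacokinetic parameters were derived: CL, AUC0-inf, t1/2, Cmax and %F.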

[13] = Oral bioavailability in dog at 50 mg/kg administered as single dose; format: ADME, organism-based, Canis lupus familiaris; conditions: in vivo; method in brief: as §5
[14] = AUC (0 to infinity) in dog at 1 mg/kg, iv administered as single dose; format: ADME, organism-based, Canis lupus familiaris; design: dose 1 mg/kg, route intravenous, time infinity; conditions: in vivo; method in brief: as §2
[15] = AUC (0 to infinity) in Sprague-Dawley rat at 10 mg/kg, iv administered as single dose; format: ADME, organism-based; design: dose 10 mg/kg, time infinity, route intravenous; conditions: in vivo; method in brief: as §4
[16] = Drug uptake in C57Bl6 mouse plasma at 50 mg/kg, po administered as single dose measured at 1 hr post-dose; format: ADME, organism-based; conditions: in vivo
Method in brief: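 C57Bl/6 mice received a single oral dose of 50 mg/kg. Drug levels were compared in plasma and other organs over time after dosing.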

[17] = Permeability across basolateral to apical side in human Caco2 cells; format: ADME, cell-based; conditions: Caco-2, read-out: permeability
[18] = Half life in Sprague-Dawley rat at 10 mg/kg, iv administered as single dose; format: ADME, organism-based; conditions: in vivo; method in brief: as §4
[19] = AUC (0 to 12 hrs) in dog at 200 mg/kg administered twice daily for 28 days with 2 week recovery; format: ADME, organism-based, Canis lupus familiaris; design: dose 200 mg/kg, time < 12 hr; conditions: in vivo
[20] = AUC (0 to infinity) in dog at 25 mg/kg, iv administered as single dose; format: ADME, organism-based, Canis lupus familiaris; design: dose 25 mg/kg, route intravenous, time infinity; conditions: in vivo; method in brief: as §2
[21] = AUC (0 to infinity) in C57Bl6 mouse at 10 mg/kg, iv administered as single dose; format: ADME, organism-based; design: dose 10 mg/kg, time infinity, route intravenous; conditions: in vivo; method in brief: as §1
[22] = Aqueous solubility of the compound at pH 7.4; format: physicochemical
[23] = Half life in C57Bl6 mouse at 10 mg/kg, po administered as single dose; format: ADME, organism-based; conditions: in vivo; method in brief: as §1
[24] = AUC (0 to infinity) in Sprague-Dawley rat at 10 mg/kg, po administered as single dose; format: ADME, organism-based; design: dose 10 mg/kg, route oral, time infinity; conditions: in vivo; method in brief: as §4
[25] = Stability in rat microsomes assessed as parent compound remaining after 90 mins in presence of phase 1 and 2 metabolic cofactors; format: ADME, Microsome; conditions: read-out: Stability
[26] = Cmax in C57Bl6 mouse at 10 mg/kg, po administered as single dose; format: ADME, organism-based; design: dose 10 mg/kg, route oral; conditions: in vivo; method in brief: as §1
[27] = Clearance in Sprague-Dawley rat at 50 mg/kg, iv administered as single dose; format: ADME, organism-based; conditions: in vivo; method in brief: as §4
[28] = Oral bioavailability in dog at 150 mg/kg administered as single dose; format: ADME, organism-based, Canis lupus familiaris; conditions: in vivo
[29] = Oral bioavailability in dog at 15 mg/kg administered as single dose; format: ADME, organism-based, Canis lupus familiaris; conditions: in vivo; method in brief: as §5
[30] = Cmax in C57Bl6 mouse at 100 mg/kg, po administered as single dose; format: ADME, organism-based; design: dose 100 mg/kg, route oral; conditions: in vivo; method in brief: as §1
[31] = Cmax in Sprague-Dawley rat at 25 mg/kg, po administered as single dose; format: ADME, organism-based; design: dose 25 mg/kg, route oral; conditions: in vivo; method in brief: as §4
[32] = Cmax in Sprague-Dawley rat at 10 mg/kg, po administered as single dose; format: ADME, organism-based; design: dose 10 mg/kg, route oral; conditions: in vivo; method in brief: as §4
[33] = AUC (0 to infinity) in C57Bl6 mouse at 50 mg/kg, iv administered as single dose; format: ADME, organism-based; design: dose 50 mg/kg, route intravenous, time infinity; conditions: in vivo; method in brief: as §1
[34] = Half life in C57Bl6 mouse at 50 mg/kg, iv administered as single dose; format: ADME, organism-based; conditions: in vivo; method in brief: as §1
[35] = Half life in Sprague-Dawley rat at 50 mg/kg, iv administered as single dose; format: ADME, organism-based; conditions: in vivo; method in brief: as §3
[36] = Oral bioavailability in dog at 5 mg/kg administered as single dose; format: ADME, organism-based, Canis lupus familiaris; conditions: in vivo; method in brief: as §5

O[C@H](C[C@H]1c2c(F)cccc2-c2cncn21)[C@H]1CC[C@H](O)CC1 [NAVOXIMOD]
AUC(0-inf) [1]: 3780 ng·h/mL | Cmax [2]: 1400 ng/mL | NOAEL at 28 days [3]: 200 mg/kg | remaining at […] [4]: > 85% | half-life [5]: 1.15 h | half-life [6]: 1.25 h | AUC(0-inf) [7]: 57800 ng·h/mL | AUC(0-inf) [8]: 13400 ng·h/mL | half-life [9]: 3.3 h | half-life [10]: 1.05 h | AUC(0-inf) [11]: 35000 ng·h/mL | half-life [12]: 1.6 h | bioavailability [13]: 43% | AUC(0-inf) [14]: 282 ng·h/mL | AUC(0-inf) [15]: 3930 ng·h/mL | Drug uptake [16]: Active | Papp B→A [17]: 35 ×10⁻⁶ cm/s | half-life [18]: 1.44 h | AUC at 12 h [19]: 22600 ng·h/mL | AUC(0-inf) [20]: 10000 ng·h/mL | AUC(0-inf) [21]: 6130 ng·h/mL | solubility [22]: > 200 µM | half-life [23]: 1.2 h | AUC(0-inf) [24]: 1630 ng·h/mL | remaining at […] [25]: > 85% | Cmax [26]: 2260 ng/mL | clearance [27]: 23.2 mL/min/kg | bioavailability [28]: 71.8% | bioavailability [29]: 22.3% | Cmax [30]: 14200 ng/mL | Cmax [31]: 6420 ng/mL | Cmax [32]: 1560 ng/mL | AUC(0-inf) [33]: 34600 ng·h/mL | half-life [34]: 3 h | half-life [35]: 1 h | bioavailability [36]: 13.7%
